Measurements from ChEMBL document CHEMBL6134776, “New anti-ovarian cancer quinolone derivatives acting by modulating microRNA processing machinery” (RSC Med Chem, 2025).
One block for each compound: values may come before it. Activity calls are given as the source filed them. The calls are words filed in the database; no cut-off is given here.

Assays:
SK-OV-3 [1] = experiment: Antiproliferative activity against human SK-OV-3 cells assessed as growth inhibition measured after 72 hrs; type: functional
Procedure, shortened: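 100 000 SKOV-3 or Wi-38 cells per 35 mm dish, allowed to adhere, then given compound at scalar concentrations. First pass ran up to 200 μM (SKOV-3) or 250 μM (Wi-38), then a narrowed range. Cells counted after 72 h and GI50/CC50 taken by linear regression with 95% CI. Three experiments in triplicate, three counts per sample.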

SKOV-3 (Homo sapiens) = experiment: Antiproliferative activity against human SKOV-3 cells assessed as growth inhibition measured after 72 hrs
SK-OV-3 [2] = experiment: Effect on cleaved PARP1 level in human SK-OV-3 cells by Western blot analysis; type: functional, cell-based
Procedure, shortened: (§1)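 SKOV-3 and A2780 given 30 μM compound for 72 h. Protein extracts run on 4–12% bis–tris gels and blotted to nitrocellulose, blocked in 5% milk. Probed for cleaved PARP and Bcl-XL, with β-actin as loading control.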

SK-HEP1 [3] = experiment: Antiproliferative activity against TRBP knockout human SK-HEP1cells assessed as growth inhibition at 30 uM measured after 48 hrs by CCK-8 method; type: functional, cell-based
Procedure, shortened: (§2)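 HCCLM3 and SK-Hep-1 cells, TRBP wild-type and knockout, seeded at 10 000 cells/well and left to adhere overnight. Treated 48 h alongside a 0.1% DMSO negative control and a 125 μM enoxacin positive control. Viability read with 10% CCK-8 in DMEM, 30 min at 37 °C, at 450 nm.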

A2780 [4] = experiment: Downregulation of Bcl-Xl level in human A2780 cells by Western blot analysis; type: functional, cell-based; procedure, shortened: as §1
[5] = biological target: T1, DNA topoisomerase 1 (Homo sapiens) (UniProt P11387); experiment: Inhibition of human topoisomerase I at 100 uM by spectrophotometric analysis
T1 sequence (whole entry): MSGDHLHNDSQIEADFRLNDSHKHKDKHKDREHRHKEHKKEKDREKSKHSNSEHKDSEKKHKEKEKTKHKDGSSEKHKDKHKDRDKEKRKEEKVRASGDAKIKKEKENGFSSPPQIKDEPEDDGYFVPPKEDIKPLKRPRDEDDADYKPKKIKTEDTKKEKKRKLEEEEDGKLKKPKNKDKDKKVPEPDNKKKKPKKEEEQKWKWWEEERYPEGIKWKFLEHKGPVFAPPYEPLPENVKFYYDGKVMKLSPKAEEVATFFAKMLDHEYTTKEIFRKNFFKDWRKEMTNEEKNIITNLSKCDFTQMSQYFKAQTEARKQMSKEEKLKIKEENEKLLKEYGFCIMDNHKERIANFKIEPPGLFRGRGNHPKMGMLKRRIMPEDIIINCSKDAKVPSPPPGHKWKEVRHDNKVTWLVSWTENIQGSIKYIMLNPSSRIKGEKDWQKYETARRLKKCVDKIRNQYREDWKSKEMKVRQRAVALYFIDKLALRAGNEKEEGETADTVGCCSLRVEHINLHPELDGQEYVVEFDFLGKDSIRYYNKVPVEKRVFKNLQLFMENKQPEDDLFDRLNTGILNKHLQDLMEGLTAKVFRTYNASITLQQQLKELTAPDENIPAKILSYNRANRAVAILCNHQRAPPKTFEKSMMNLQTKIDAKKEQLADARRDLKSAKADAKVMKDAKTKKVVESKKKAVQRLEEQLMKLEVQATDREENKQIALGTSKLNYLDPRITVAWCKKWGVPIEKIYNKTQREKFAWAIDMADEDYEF

[6] = system: Cisplatin-resistant A2780; experiment: Antiproliferative activity against human Cisplatin-resistant A2780 cells assessed as growth inhibition at 30 uM measured after 48 hrs in presence of cisplatin
HCCLM3 [7] = experiment: Antiproliferative activity against TRBP knockout human HCCLM3 cells assessed as growth inhibition at 30 uM measured after 48 hrs by CCK-8 method; type: functional, cell-based; procedure, shortened: as §2
HeLa = experiment: Induction of miR-21-5p biogenesis in human HeLa cells assessed as decrease in renilla luciferase activity at 50 uM measured after 6 hrs by dual-luciferase reporter assay
SK-HEP1 [8] = experiment: Antiproliferative activity against wild type human SK-HEP1 cells assessed as growth inhibition at 50 uM measured after 48 hrs by CCK-8 method; type: functional, cell-based; procedure, shortened: as §2
A2780 [9] = experiment: Antiproliferative activity against human A2780 cells assessed as growth inhibition at 30 uM measured after 72 hrs; type: functional, cell-based
Procedure, shortened: (§3)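 Cells dosed at 30 μM for 72 h in RPMI 1640 (A2780, SKOV-3) or DMEM (MCF-7, A549, HCT-116), 10% FBS, 37 °C, 5% CO2. Total and viable cell numbers taken by trypan blue with an automated counter. Viable cells given as % of DMSO; dead cells as a percentage. At least three independent experiments.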

HCT-116 = experiment: Antiproliferative activity against human HCT-116 cells assessed as growth inhibition at 30 uM measured after 72 hrs; type: functional, cell-based; procedure, shortened: as §3
HEK-293T = experiment: Induction of RNAi enhancing activity in HEK293T cells transfected with shGAPDH assessed as decrease in amount of GAPDH mRNA at 50 uM incubated for 48 hrs by qRT-PCR; type: functional, cell-based; details: Homo sapiens
Procedure, shortened: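 HEK-293T stably expressing shGAPDH or scrambled shRNA (lentiviral transduction, puromycin 3 μg mL−1 selection) treated 48 h at 50 μM. GAPDH mRNA measured by qRT-PCR against ATP5O, relative to sh-Scr/DMSO set to 1. At least three independent experiments.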

HCCLM3 [10] = experiment: Antiproliferative activity against wild type human HCCLM3 cells assessed as growth inhibition at 30 uM measured after 48 hrs by CCK-8 method relative to control; type: functional, cell-based; procedure, shortened: as §2
A2780 [11] = experiment: Induction of cell death in human A2780 cells assessed as increase in percentage of dead cells at 30 uM incubated for 72 hrs by trypan blue staining based analysis; type: functional; procedure, shortened: as §3
SK-OV-3 [12] = experiment: Induction of cell death in human SK-OV-3 cells assessed as reduction in total number of cells at 30 uM incubated for 72 hrs by trypan blue staining based analysis; type: functional; procedure, shortened: as §3
[13] = system: Cisplatin-resistant A2780; experiment: Antiproliferative activity against human Cisplatin-resistant A2780 cells assessed as growth inhibition at 30 uM measured after 48 hrs
A2780 [14] = experiment: Upregulation of cleaved PARP1 level in human A2780 cells by Western blot analysis; type: functional, cell-based; procedure, shortened: as §1
SK-HEP1 [15] = experiment: Antiproliferative activity against TRBP knockout human SK-HEP1 cells assessed as growth inhibition at 50 uM measured after 48 hrs by CCK-8 method; type: functional, cell-based; procedure, shortened: as §2
SK-HEP1 [16] = experiment: Antiproliferative activity against wild type human SK-HEP1 cells assessed as growth inhibition at 30 uM measured after 48 hrs by CCK-8 method; type: functional, cell-based; procedure, shortened: as §2
Homo sapiens = species: Homo sapiens; experiment: Inhibition of human topoisomerase II at 100 uM by spectrophotometric analysis
SK-OV-3 [17] = experiment: Effect on Bcl-Xl level in human SK-OV-3 cells by Western blot analysis; type: functional, cell-based; procedure, shortened: as §1
A2780 [18] = experiment: Antiproliferative activity against human A2780 cells assessed as growth inhibition at 30 uM measured after 48 hrs in presence of cisplatin
MCF7 = experiment: Antiproliferative activity against human MCF7 cells assessed as growth inhibition at 30 uM measured after 72 hrs; type: functional, cell-based; procedure, shortened: as §3
A549 = experiment: Antiproliferative activity against human A549 cells assessed as growth inhibition at 30 uM measured after 72 hrs; type: functional, cell-based; procedure, shortened: as §3
A2780 [19] = experiment: Induction of cell death in human A2780 cells assessed as reduction in total number of cells at 30 uM incubated for 72 hrs by trypan blue staining based analysis; type: functional; procedure, shortened: as §3

SMILES: Nc1cc2c(=O)c(C(=O)O)cn(C3CC3)c2cc1N1CCc2ncncc2C1
GI50 at 72 h (SKOV-3 (Homo sapiens)): ≥ 25 µM

SMILES: Cc1c(N2CCOCC2)c(N)cc2c(=O)c(C(=O)O)cn(C3CC3)c12
GI50 (SK-OV-3 [1]): > 100 µM

SMILES: Cc1c(NCCN2CCCCC2)c(N)cc2c(=O)c(C(=O)O)cn(C3CC3)c12
GI50 at 72 h (SKOV-3 (Homo sapiens)): ≥ 25 µM

SMILES: Cc1c(N2CCC(O)CC2)c(N)cc2c(=O)c(C(=O)O)cn(C3CC3)c12
GI50 (SK-OV-3 [1]): > 100 µM

SMILES: Cc1c(N2CCCCC2)c(N)cc2c(=O)c(C(=O)O)cn(C3CC3)c12
GI50 (SK-OV-3 [1]): > 100 µM

SMILES: Cc1c(N2Cc3ccccc3C2)c(N)cc2c(=O)c(C(=O)O)cn(C3CC3)c12
GI50 at 72 h (SKOV-3 (Homo sapiens)): ≥ 25 µM

SMILES: Cc1c(N2CCC3CCCCC3C2)c(N)cc2c(=O)c(C(=O)O)cn(C3CC3)c12 (stereo not drawn)
GI50 (SK-OV-3 [1]): > 100 µM

Continued, in another order:

GI50 (SK-OV-3 [1]): 100 µM
SMILES: Cc1c(N2CC(C)OC(C)C2)c(N)cc2c(=O)c(C(=O)O)cn(C3CC3)c12 (stereo not drawn)

inhibition [5]: inactive
inhibition (Homo sapiens): inactive
SMILES: O=C(O)c1cn(C2CC2)c2cc(N3CCc4ccccc4C3)c(F)cc2c1=O
Activity (SK-OV-3 [2]): inactive
Activity (SK-HEP1 [3]): inactive
Activity (A2780 [4]): Active
Activity [6]: Active
Activity (HCCLM3 [7]): inactive
Activity (HeLa): Active
Activity (SK-HEP1 [8]): Active
Activity (A2780 [9]): Active
Activity (HCT-116): Active
Activity (HEK-293T): Active
Activity (HCCLM3 [10]): Active
Activity (A2780 [11]): Active
Activity (SK-OV-3 [12]): Active
Activity [13]: Active
Activity (A2780 [14]): Active
Activity (SK-HEP1 [15]): inactive
Activity (SK-HEP1 [16]): inactive
Activity (SK-OV-3 [17]): inactive
Activity (A2780 [18]): Active
Activity (MCF7): Active
Activity (A549): Active
Activity (A2780 [19]): Active

GI50 (SK-OV-3 [1]): > 100 µM
SMILES: CC(C)(C)n1cc(C(=O)O)c(=O)c2cc(N)c(N3CCc4ccccc43)cc21
